Source: ChEMBL document CHEMBL4765307, “Design, synthesis and biological activity of novel 2,3,4,5-tetra-substituted thiophene derivatives as PI3Kα inhibitors with potent antitumor activity” (Eur J Med Chem, 2020)

Assays:
[1] = AUC (0 to infinity) in Sprague-Dawley rat at 5 mg/kg, iv measured after 24 hrs by LC-MS/MS analysis; type: ADME, organism-based; design: route intravenous, dose 5 mg/kg, time 24 hrs; conditions: in vivo
How it was run: (§1)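 Male SD rats (n=6), single 5 mg/kg intravenous dose; heparinised blood at 0.083–24 h, centrifuged at 4 °C; plasma quantified by LC–MS/MS; noncompartmental parameters.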

[2] = target: Phosphatidylinositol 4,5-bisphosphate 3-kinase catalytic subunit gamma isoform (Homo sapiens, UniProt P48736); experiment: Inhibition of GST-tagged human recombinant PI3Kgamma catalytic domain (468 to 1203 residues) expressed in insect cells using PIP2 peptide as substrate incubated for 1 hr in presence ATP by ADP-Glo Kinase Assay
Sequence of Phosphatidylinositol 4,5-bisphosphate 3-kinase catalytic subunit gamma isoform (P48736 whole entry, the tested form may be a part, canonical isoform): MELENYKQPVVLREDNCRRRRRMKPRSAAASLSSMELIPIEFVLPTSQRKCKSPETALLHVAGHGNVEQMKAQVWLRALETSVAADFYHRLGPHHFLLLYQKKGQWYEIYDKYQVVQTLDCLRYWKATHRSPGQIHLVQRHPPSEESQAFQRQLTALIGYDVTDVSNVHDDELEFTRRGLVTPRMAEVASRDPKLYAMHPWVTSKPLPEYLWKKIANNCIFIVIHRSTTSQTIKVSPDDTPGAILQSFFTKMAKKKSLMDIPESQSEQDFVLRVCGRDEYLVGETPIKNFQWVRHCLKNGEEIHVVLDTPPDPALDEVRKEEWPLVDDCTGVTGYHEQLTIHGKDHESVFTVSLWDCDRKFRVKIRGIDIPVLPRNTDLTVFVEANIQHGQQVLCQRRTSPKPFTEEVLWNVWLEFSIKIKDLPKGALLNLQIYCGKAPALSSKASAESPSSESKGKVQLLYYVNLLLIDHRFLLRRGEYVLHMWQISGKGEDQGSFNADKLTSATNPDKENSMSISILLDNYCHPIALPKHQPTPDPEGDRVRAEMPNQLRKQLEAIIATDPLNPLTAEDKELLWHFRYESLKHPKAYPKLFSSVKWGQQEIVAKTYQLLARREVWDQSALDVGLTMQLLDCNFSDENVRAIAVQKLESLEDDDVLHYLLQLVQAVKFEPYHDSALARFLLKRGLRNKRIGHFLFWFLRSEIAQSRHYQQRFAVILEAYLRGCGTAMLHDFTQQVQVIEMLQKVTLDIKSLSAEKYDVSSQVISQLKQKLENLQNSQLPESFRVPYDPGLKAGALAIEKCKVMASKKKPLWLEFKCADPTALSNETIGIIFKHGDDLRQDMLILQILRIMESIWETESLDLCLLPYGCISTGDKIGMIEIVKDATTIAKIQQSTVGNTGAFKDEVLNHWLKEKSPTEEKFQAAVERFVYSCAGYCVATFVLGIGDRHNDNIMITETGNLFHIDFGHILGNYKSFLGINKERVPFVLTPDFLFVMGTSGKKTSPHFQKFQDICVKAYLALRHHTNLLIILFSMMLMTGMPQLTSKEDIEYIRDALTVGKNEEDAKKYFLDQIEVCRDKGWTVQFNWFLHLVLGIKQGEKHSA
How it was run: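 ADP-Glo reagent 1 for 40 min, then reagent 2 with 60 min equilibration before reading. IC50 taken from inhibition curves; average of at least two runs.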

[3] = target: Phosphatidylinositol 4,5-bisphosphate 3-kinase catalytic subunit alpha isoform (Homo sapiens) (UniProt P42336); experiment: Inhibition of PI3Kalpha in human T47D cells assessed as inhibition of insulin-stimulated Akt phosphorylation at Ser473 residue at 1 uM preincubated for 2 hrs followed by incubation with insulin for 2 hrs by western blot analysis relative to control; type: cell-based; conditions: time 4.0 hrs
Sequence of Phosphatidylinositol 4,5-bisphosphate 3-kinase catalytic subunit alpha isoform (Homo sapiens) (P42336 whole entry, canonical isoform): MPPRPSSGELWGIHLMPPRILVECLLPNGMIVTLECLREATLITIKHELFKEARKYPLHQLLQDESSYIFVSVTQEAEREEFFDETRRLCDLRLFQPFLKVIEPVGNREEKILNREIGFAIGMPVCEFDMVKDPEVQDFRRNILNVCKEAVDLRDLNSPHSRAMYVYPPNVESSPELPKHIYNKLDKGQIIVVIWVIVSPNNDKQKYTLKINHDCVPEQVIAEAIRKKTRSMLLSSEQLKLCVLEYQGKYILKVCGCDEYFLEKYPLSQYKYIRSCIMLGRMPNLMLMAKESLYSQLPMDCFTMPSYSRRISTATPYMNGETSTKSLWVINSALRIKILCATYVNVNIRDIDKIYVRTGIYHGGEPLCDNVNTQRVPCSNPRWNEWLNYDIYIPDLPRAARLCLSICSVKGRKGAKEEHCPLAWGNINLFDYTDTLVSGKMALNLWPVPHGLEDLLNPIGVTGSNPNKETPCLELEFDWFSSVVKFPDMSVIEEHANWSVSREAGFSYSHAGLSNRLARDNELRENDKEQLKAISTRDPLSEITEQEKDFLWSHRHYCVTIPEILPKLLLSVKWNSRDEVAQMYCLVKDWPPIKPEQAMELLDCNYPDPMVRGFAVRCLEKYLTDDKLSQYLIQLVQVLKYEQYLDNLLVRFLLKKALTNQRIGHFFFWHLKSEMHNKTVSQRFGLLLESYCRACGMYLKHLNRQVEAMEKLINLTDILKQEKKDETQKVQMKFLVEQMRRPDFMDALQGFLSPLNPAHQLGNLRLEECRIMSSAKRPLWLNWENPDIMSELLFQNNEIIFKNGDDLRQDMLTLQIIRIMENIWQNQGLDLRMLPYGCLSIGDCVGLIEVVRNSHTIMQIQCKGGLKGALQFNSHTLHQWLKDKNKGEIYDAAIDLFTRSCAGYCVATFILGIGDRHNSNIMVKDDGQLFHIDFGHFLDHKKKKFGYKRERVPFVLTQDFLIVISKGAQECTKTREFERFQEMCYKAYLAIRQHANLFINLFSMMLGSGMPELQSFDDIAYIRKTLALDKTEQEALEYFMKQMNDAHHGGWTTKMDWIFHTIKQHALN
How it was run: (§2)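 T47D cells given compound at 37 °C for 2 h, then stimulated with 1 µg/mL insulin for 2 h; lysed in RIPA with protease/phosphatase inhibitors and 1 mM PMSF; BCA-normalised SDS-PAGE, PVDF blot probed overnight at 4 °C for total Akt and pAkt Ser473, infrared secondary detection.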

[4] = target: Phosphatidylinositol 4,5-bisphosphate 3-kinase catalytic subunit alpha isoform (Homo sapiens) (UniProt P42336); experiment: Inhibition of PI3Kalpha in human T47D cells assessed as inhibition of insulin-stimulated Akt phosphorylation at Ser473 residue at 3 uM preincubated for 2 hrs followed by incubation with insulin for 2 hrs by western blot analysis relative to control; type: cell-based; conditions: time 4.0 hrs; how it was run: as §2
[5] = Apparent permeability across apical to basolateral side in human Caco2 cells at 2 uM incubated for 2 hrs by LC-MS/MS analysis; type: ADME, cell-based; conditions: Caco-2
How it was run: (§3)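 Caco-2 monolayers grown 21–28 days; compound 2 µM both directions in duplicate, DMSO <1%; 2 h at 37 °C, 5% CO2 without shaking. Donor and receiver levels by LC/MS/MS; integrity by lucifer yellow. Papp = (dCr/dt)×Vr/(A×C0); efflux ratio = Papp(B-A)/Papp(A-B).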

[6] = Half life in rat liver microsomes at 1 uM by LC-MS/MS analysis; type: ADME, Microsome
How it was run: (§4)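 Compound 1 µM with human or rat microsomes 0.5 mg/mL, preincubated 10 min at 37 °C in 100 mM potassium phosphate pH 7.4, 10 mM MgCl2; started with NADPH, sampled 0–60 min, quenched with cold acetonitrile, LC–MS/MS. A parallel no-NADPH control was run.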

[7] = target: PI3-kinase p110-delta/p85-alpha (Homo sapiens, UniProt O00329); experiment: Inhibition of N-terminal His6-tagged human recombinant full length PI3Kdelta co-expressed with human recombinant full length P85alpha in baculovirus infected Sf21 cells using PIP2 peptide as substrate incubated for 2 hrs in presence ATP by ADP-Glo Kinase Assay
Sequence of PI3-kinase p110-delta/p85-alpha (P27986 whole entry): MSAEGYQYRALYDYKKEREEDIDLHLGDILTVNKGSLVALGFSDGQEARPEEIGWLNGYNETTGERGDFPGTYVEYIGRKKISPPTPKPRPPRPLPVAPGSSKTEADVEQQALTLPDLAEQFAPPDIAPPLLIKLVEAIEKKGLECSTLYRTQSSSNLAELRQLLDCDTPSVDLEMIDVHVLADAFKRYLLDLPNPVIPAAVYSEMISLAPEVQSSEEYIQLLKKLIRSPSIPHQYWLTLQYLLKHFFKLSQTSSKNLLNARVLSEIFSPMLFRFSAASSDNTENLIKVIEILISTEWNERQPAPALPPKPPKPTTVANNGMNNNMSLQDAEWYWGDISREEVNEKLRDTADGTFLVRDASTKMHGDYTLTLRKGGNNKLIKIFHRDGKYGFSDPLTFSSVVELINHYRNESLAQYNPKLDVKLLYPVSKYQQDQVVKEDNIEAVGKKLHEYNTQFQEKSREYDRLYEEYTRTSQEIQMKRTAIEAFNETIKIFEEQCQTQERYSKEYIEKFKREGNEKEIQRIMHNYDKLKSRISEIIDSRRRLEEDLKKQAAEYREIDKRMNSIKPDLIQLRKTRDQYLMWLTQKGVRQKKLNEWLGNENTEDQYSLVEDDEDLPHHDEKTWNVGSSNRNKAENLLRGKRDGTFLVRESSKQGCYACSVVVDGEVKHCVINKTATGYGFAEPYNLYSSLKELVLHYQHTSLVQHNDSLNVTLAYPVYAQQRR
Sequence of PI3-kinase p110-delta/p85-alpha (O00329 whole entry): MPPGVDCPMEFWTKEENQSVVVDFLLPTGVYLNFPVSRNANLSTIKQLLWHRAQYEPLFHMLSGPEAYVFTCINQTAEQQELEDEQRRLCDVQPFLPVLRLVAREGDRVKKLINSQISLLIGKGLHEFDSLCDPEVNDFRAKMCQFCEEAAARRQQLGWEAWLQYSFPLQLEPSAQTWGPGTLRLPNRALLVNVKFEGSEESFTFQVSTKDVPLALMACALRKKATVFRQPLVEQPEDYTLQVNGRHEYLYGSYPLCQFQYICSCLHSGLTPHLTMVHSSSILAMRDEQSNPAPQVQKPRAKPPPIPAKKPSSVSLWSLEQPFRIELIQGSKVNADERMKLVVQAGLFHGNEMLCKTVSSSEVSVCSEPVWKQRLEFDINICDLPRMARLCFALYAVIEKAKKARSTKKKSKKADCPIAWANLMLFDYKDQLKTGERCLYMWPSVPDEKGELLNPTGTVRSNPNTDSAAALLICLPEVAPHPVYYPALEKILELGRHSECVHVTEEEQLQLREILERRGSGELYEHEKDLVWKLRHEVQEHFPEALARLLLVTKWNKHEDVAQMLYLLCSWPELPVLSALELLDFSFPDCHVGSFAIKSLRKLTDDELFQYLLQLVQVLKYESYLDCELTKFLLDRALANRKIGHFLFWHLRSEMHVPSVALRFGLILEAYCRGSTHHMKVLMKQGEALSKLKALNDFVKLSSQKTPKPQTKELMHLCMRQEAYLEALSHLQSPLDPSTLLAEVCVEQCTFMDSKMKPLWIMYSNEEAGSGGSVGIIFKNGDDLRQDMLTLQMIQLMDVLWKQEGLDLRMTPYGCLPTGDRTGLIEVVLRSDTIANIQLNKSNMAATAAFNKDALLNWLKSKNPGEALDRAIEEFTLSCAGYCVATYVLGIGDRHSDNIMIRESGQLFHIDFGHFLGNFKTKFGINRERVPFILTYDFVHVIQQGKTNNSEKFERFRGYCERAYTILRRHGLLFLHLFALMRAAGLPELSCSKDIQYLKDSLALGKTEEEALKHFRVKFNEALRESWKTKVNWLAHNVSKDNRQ
How it was run: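 ADP-Glo reagent 1 for 40 min, then reagent 2 with 60 min equilibration. IC50 from inhibition curves; average of at least two runs.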

[8] = target: Phosphatidylinositol 4,5-bisphosphate 3-kinase catalytic subunit alpha isoform (Homo sapiens) (UniProt P42336); experiment: Inhibition of PI3Kalpha in human T47D cells assessed as inhibition of insulin-stimulated Akt phosphorylation at Ser473 residue preincubated for 2 hrs followed by incubation with insulin for 2 hrs by western blot analysis relative to control; type: cell-based; conditions: dose 0.1-3 µM, time 4.0 hrs; how it was run: as §2
[9] = Efflux ratio of permeability from basolateral to apical over apical to basolateral side in human Caco2 cells at 2 uM incubated for 2 hrs by LC-MS/MS analysis; type: ADME, cell-based; conditions: Caco-2; how it was run: as §3
[10] = Clearance in Sprague-Dawley rat at 5 mg/kg, iv measured after 24 hrs by LC-MS/MS analysis; type: ADME, organism-based; conditions: in vivo; how it was run: as §1
[11] = target: Phosphatidylinositol 4,5-bisphosphate 3-kinase catalytic subunit alpha isoform (Homo sapiens) (UniProt P42336); experiment: Inhibition of PI3Kalpha in human T47D cells assessed as inhibition of insulin-stimulated Akt phosphorylation at Ser473 residue at 0.1 uM preincubated for 2 hrs followed by incubation with insulin for 2 hrs by western blot analysis relative to control; type: cell-based; conditions: time 4.0 hrs; how it was run: as §2
CYP3A4 = CYP3A4 (Homo sapiens, UniProt P08684); experiment: Inhibition of CYP3A4 in human liver microsomes using midazolam as substrate at 10 uM preincubated for 10 mins followed by incubation with NADPH for 10 mins by LC- MS/MS analysis; type: ADME; conditions: probe midazolam, time 20 min
Sequence of CYP3A4 (P08684 whole entry): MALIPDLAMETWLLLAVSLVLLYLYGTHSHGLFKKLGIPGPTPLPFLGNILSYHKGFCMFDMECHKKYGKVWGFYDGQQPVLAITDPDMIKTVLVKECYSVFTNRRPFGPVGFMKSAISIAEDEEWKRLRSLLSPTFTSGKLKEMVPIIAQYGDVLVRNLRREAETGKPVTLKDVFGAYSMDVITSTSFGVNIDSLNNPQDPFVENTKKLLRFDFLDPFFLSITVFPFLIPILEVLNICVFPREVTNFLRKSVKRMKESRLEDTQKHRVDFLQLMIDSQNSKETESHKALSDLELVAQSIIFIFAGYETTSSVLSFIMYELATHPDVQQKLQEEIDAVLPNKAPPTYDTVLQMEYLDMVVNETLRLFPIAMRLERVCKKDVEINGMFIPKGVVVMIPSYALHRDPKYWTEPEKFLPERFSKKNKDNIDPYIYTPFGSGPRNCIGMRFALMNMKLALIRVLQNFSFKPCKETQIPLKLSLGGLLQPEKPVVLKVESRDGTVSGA
How it was run: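 Human liver microsomes 0.25 mg/mL with probe substrate (CYP1A2 10 µM phenacetin; CYP2D6 5 µM dextromethorphan; CYP3A4 2 µM midazolam), test compound 10 µM; 10 min preincubation at 37 °C, NADPH added (final 10 mM), 10 min at 37 °C; stopped with cold acetonitrile containing internal standards; LC-MS/MS.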

[12] = Cmax in Sprague-Dawley rat at 5 mg/kg, iv measured after 24 hrs by LC-MS/MS analysis; type: ADME, organism-based; design: route intravenous, dose 5 mg/kg, time 24 hrs; conditions: in vivo; how it was run: as §1
U-87 MG = experiment: Antiproliferative activity against human U87MG cells harboring PTEN deletion assessed as reduction in cell viability after 3 days by CellTiter-Glo luminescence assay; type: functional, cell-based, U-87MG ATCC; conditions: 72 h
How it was run: (§5)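 ATCC lines, 10% FBS: T47D, H1975, H460 in RPMI1640; U87MG in DMEM; A549 in F12K. Seeded 3×10^3 per well the day before, exposed to 3-fold serial dilutions or DMSO for 3 days at 37 °C, 5% CO2; CellTiter-Glo luminescence.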

T47D = experiment: Antiproliferative activity against human T47D cells harboring PIK3CA mutation assessed as reduction in cell viability after 3 days by CellTiter-Glo luminescence assay; type: functional, cell-based; conditions: 72 h; how it was run: as §5
[13] = Volume of distribution in Sprague-Dawley rat at 5 mg/kg, iv measured after 24 hrs by LC-MS/MS analysis; type: ADME, organism-based; conditions: in vivo; how it was run: as §1
[14] = Clearance in rat liver microsomes at 1 uM measured after 60 mins by LC-MS/MS analysis; type: ADME, Microsome; conditions: read-out: CLH; how it was run: as §4
[15] = Clearance in human liver microsomes at 1 uM measured after 60 mins by LC-MS/MS analysis; type: ADME, Microsome; conditions: read-out: CLH; how it was run: as §4

AUC(0-inf) [1]: 1620 ng·h/mL
IC50 [2]: 258 nM
Ki [2]: 193 nM
inhibition [3]: 78%
inhibition [4]: 90%
Papp A→B at 2 h, 2 µM [5]: 7.8 ×10⁻⁶ cm/s
half-life at 1 µM [6]: 44.7 min
IC50 [7]: 275 nM
Ki [7]: 245 nM
inhibition [8]: Dose-dependent effect
efflux ratio at 2 h, 2 µM [9]: 1.08
clearance [10]: 52.4 mL/min/kg
inhibition [11]: 58%
inhibition at 10 min, 10 µM (CYP3A4): 1.5%
Cmax [12]: 2570 ng/mL
IC50 (U-87 MG): 2860 nM
IC50 (T47D): 310 nM
Vd [13]: 8.6 L/kg
microsomal CLint at 1 µM [14]: 32.8 µL/min/mg
microsomal CLint at 1 µM [15]: 24.8 µL/min/mg
Structure (SMILES): N#Cc1c(N2CCOCC2)sc(-c2nc[nH]n2)c1-c1ccc(NC(=O)Nc2ccccc2Cl)cc1
